Source: ChEMBL document CHEMBL3877303 (J Med Chem, 2017)
Active and inactive are the calls of the source. No cut-off for these calls is given here.

What was measured:
[1] = Growth inhibition of mouse BAF3 cells measured after 72 hrs by CellTiter-Glo or CCK8 assay; type: cell-based
Procedure, shortened: (§1)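 Cells at 1 to 2.5×10^4 cells/mL were incubated with a range of compound concentrations for 72 h. Viability was read by CellTiter-Glo luminescence or CCK-8 absorbance (450/655 nm) and normalized to DMSO control. GI50 came from curve fitting, with triplicate testing.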

[2] = molecular target: Tyrosine-protein kinase Blk (Homo sapiens, UniProt P51451); assay: Inhibition of Tel-fused BLK (unknown origin) expressed in BAF3 cells assessed as growth inhibition measured after 72 hrs by CellTiter-Glo or CCK8 assay; type: cell-based
Procedure, shortened: (§2)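 BaF3 lines were made by retroviral transduction with kinase-fusion MSCV vectors packaged in HEK293T cells. Cells were selected with puromycin for 48 h, then selected again without IL-3 so growth depends on the introduced kinase. […] They were seeded at 1 to 2.5×10^4 cells/mL with compound dilutions and incubated 72 h. Viability was read by CellTiter-Glo luminescence or CCK-8 absorbance (450/655 nm), normalized to DMSO control; GI50 was curve-fitted from triplicate tests.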

[3] = molecular target: T1, Discoidin domain-containing receptor 2 (Homo sapiens) (UniProt Q16832); assay: Inhibition of BCR-fused DDR2 (unknown origin) expressed in BAF3 cells assessed as growth inhibition measured after 72 hrs by CellTiter-Glo or CCK8 assay; type: cell-based; procedure, shortened: as §2
T1 sequence (whole entry): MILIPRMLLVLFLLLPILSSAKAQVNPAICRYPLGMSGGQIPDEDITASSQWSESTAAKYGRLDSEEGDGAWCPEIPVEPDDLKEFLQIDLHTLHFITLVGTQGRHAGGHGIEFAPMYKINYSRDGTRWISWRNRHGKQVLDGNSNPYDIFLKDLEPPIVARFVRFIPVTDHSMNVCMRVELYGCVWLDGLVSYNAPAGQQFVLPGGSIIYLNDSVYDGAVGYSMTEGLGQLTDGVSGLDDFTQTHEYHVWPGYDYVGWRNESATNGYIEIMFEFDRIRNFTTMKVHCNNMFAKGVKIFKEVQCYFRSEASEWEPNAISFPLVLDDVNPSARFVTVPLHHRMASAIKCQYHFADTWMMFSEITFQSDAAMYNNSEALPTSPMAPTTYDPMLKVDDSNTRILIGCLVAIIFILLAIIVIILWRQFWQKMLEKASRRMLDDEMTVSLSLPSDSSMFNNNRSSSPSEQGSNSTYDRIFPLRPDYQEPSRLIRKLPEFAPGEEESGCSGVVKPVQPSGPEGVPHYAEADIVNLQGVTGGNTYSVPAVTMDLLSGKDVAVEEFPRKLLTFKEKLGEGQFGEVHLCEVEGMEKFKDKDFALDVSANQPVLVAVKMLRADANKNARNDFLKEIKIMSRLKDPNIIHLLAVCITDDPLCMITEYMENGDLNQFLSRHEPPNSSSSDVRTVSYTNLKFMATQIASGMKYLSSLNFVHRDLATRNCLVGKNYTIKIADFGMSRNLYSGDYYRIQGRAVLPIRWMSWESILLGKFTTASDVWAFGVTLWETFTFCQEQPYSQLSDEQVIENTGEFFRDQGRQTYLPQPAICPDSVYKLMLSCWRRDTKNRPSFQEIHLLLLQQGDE

[4] = molecular target: Vascular endothelial growth factor receptor 2 (Homo sapiens) (UniProt P35968); assay: Inhibition of Tel-fused VEGFR2 (unknown origin) expressed in BAF3 cells assessed as growth inhibition measured after 72 hrs by CellTiter-Glo or CCK8 assay; type: cell-based; procedure, shortened: as §2
[5] = Antiproliferative activity against human GISTT1 cells measured after 72 hrs by CellTiter-Glo or CCK8 assay; type: functional; conditions: GISTT1, 72 h; procedure, shortened: as §1
[6] = Antiproliferative activity against human GIST882 cells measured after 72 hrs by CellTiter-Glo or CCK8 assay; type: functional; conditions: GIST882, 72 h; procedure, shortened: as §1
[7] = Antiproliferative activity against human GIST48B cells measured after 72 hrs by CellTiter-Glo or CCK8 assay; type: functional; procedure, shortened: as §1
[8] = Antiproliferative activity against human MV4-11 cells measured after 72 hrs by CellTiter-Glo or CCK8 assay; type: functional; conditions: MV4-11, 72 h; procedure, shortened: as §1
[9] = Antiproliferative activity against human MOLM14 cells measured after 72 hrs by CellTiter-Glo or CCK8 assay; type: functional; conditions: MOLM-14, 72 h; procedure, shortened: as §1
[10] = Antiproliferative activity against human U937 cells measured after 72 hrs by CellTiter-Glo or CCK8 assay; type: functional; conditions: U-937, 72 h; procedure, shortened: as §1
[11] = Antiproliferative activity against human HL60 cells measured after 72 hrs by CellTiter-Glo or CCK8 assay; type: functional; conditions: HL-60, 72 h; procedure, shortened: as §1
[12] = Antiproliferative activity against human Rec1 cells measured after 72 hrs by CellTiter-Glo or CCK8 assay; type: functional; conditions: Rec1, 72 h; procedure, shortened: as §1
[13] = Antiproliferative activity against CHO cells measured after 72 hrs by CellTiter-Glo or CCK8 assay; type: cell-based, Cricetulus griseus; conditions: chinese hamster; procedure, shortened: as §1
[14] = Anticancer activity against human K562 cells xenografted in nu/nu mouse assessed as tumor growth inhibition at 100 mg/kg administered daily via oral gavage measured 28 days post compound treatment relative to vehicle-treated control; type: functional; conditions: 672 h, read-out: TGI
Procedure, shortened: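 Female nu/nu mice received ten million K562 cells subcutaneously in the right flank, in PBS mixed 1:1 with Matrigel. Daily oral gavage began at 200-400 mm³ tumor size, with 4 or 5 mice per group. Dosing was 25, 50 or 100 mg/kg/d or vehicle (0.5% methylcellulose/0.4% Tween80) for 28 days. Body weight and tumor size were normalized to initial values, and final tumor weight was recorded. Data are mean ± SEM.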

[15] = molecular target: BCR/ABL p210 fusion protein (Homo sapiens, UniProt A1Z199); assay: Inhibition of BCR/ABL p210 fusion protein mediated signaling pathways assessed as reduction in ERK phosphorylation at T202/Y204 in human K562 cells at 0.01 to 3 uM measured after 2 hrs by immunoblotting; type: cell-based
Procedure, shortened: (§3)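 After an ice-cold PBS wash, cells were lysed in RIPA buffer (50 mM Tris pH 8.0) with protease and phosphatase inhibitors, and protein was quantified by BCA. Lysates were run on SDS-PAGE, transferred to PVDF and blocked in 5% milk/TBST. Phospho- and total proteins were probed by immunoblot with ECL detection; β-actin served as loading control.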

[16] = molecular target: Mast/stem cell growth factor receptor Kit (Homo sapiens, UniProt P10721); assay: Inhibition of c-KIT mediated signaling pathways assessed as reduction in S6 phosphorylation at S235/236 in human GISTT1 cells at 0.03 to 10 uM measured after 2 hrs by immunoblotting; type: cell-based; procedure, shortened: as §3
K562 = assay: Induction of apoptosis in human K562 cells xenografted in nu/nu mouse administered daily via oral gavage measured 28 days post compound treatment by TUNEL staining based assay; type: functional, cell-based
Procedure, shortened: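 K562 xenograft tumors from daily orally dosed mice were fixed in 10% neutral-buffered formalin and paraffin-embedded. Six-micron sections were TUNEL-stained to detect apoptotic nuclei.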

Vascular endothelial growth factor receptor 2 (Homo sapiens), sequence (P35968 whole entry, the tested form may be a part): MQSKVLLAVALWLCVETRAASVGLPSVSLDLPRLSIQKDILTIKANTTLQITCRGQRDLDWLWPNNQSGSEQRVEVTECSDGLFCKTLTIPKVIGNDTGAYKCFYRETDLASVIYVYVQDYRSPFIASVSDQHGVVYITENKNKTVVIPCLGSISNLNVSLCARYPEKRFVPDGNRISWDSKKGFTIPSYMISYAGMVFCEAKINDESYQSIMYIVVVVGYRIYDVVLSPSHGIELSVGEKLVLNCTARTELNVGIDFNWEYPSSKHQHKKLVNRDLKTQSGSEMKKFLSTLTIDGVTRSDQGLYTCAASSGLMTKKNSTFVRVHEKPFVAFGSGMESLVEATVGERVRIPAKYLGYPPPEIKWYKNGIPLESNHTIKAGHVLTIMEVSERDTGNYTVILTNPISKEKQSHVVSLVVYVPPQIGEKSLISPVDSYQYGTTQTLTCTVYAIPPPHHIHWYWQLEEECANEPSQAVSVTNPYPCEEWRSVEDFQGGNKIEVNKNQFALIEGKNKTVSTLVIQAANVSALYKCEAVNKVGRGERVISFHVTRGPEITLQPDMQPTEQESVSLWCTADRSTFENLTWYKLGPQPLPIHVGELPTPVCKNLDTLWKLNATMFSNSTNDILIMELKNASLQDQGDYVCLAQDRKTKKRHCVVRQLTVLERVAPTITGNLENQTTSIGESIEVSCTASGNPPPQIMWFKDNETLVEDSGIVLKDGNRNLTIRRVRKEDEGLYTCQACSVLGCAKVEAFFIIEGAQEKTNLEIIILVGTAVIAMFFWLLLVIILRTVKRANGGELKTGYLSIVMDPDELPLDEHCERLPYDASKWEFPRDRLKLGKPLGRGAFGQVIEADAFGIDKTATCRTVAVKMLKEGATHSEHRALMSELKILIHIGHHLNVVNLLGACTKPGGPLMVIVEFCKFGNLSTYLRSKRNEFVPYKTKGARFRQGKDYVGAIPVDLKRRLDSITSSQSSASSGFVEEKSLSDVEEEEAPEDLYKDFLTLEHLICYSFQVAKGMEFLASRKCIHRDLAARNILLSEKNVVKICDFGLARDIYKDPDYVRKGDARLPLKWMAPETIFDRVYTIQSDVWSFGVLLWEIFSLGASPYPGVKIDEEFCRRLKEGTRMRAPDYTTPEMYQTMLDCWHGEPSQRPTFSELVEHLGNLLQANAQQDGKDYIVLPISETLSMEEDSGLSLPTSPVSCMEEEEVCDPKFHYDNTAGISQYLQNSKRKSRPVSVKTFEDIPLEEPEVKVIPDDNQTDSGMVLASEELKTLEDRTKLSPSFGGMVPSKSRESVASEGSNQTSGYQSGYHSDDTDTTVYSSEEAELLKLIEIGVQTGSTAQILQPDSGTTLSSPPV
Tyrosine-protein kinase Blk, sequence (P51451 2-505 limits assumed): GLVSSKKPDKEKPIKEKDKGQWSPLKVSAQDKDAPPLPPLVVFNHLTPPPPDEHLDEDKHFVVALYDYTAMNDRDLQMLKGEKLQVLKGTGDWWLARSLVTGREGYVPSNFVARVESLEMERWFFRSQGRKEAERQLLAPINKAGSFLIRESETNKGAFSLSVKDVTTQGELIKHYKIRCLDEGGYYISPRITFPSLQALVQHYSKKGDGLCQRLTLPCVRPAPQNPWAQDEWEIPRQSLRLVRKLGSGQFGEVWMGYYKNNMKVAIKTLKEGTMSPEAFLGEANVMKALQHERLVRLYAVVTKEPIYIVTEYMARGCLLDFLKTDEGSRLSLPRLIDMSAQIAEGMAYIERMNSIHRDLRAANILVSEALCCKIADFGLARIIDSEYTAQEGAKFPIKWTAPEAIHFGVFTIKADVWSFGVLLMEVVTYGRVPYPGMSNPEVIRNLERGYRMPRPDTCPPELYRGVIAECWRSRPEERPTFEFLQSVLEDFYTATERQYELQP
Mast/stem cell growth factor receptor Kit, sequence (P10721 whole entry): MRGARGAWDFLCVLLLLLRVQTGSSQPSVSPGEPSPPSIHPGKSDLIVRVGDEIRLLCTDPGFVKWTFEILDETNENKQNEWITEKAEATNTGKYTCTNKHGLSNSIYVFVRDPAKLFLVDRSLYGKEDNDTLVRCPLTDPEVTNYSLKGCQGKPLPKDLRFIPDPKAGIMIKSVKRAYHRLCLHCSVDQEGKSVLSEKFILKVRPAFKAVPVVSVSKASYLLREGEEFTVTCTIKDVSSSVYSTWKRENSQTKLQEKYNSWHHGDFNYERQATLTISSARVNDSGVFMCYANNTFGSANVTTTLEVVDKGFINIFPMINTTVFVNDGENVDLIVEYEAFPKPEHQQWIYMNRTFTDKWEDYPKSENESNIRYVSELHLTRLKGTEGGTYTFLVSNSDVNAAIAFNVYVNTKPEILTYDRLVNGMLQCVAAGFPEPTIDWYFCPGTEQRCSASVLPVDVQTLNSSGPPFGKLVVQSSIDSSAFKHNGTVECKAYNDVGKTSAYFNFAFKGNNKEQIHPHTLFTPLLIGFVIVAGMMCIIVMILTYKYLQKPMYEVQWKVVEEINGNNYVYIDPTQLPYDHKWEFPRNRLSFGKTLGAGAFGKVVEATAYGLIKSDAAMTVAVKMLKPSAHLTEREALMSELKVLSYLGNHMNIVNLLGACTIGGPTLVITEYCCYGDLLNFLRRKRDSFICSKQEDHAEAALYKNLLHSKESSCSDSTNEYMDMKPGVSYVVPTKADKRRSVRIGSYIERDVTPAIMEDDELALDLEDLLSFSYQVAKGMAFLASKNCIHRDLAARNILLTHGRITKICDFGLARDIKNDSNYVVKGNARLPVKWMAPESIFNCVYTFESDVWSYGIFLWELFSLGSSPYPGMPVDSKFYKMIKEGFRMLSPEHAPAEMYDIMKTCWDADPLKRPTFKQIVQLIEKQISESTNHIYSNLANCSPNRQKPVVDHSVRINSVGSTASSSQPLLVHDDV
BCR/ABL p210 fusion protein, sequence (A1Z199 1-97): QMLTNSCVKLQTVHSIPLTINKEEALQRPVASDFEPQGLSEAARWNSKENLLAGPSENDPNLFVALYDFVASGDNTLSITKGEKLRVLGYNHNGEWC

Row | SMILES | GI50 at 72 h [1] [µM] | GI50 [2] [µM] | GI50 [3] [µM] | GI50 [4] [µM] | GI50 [5] [µM] | GI50 [6] [µM] | GI50 [7] [µM] | GI50 [8] [µM] | GI50 [9] [µM] | GI50 [10] [µM] | GI50 [11] [µM] | GI50 [12] [µM] | GI50 at 72 h [13] [µM] | inhibition in vivo at 100 mg/kg [14] [%] | inhibition [15] | inhibition [16] | Activity (K562)
1 | Cc1ccc(NC(=O)c2ccc(CN3CCN(C)CC3)cc2)cc1Nc1nccc(-c2cccnc2)n1 [IMATINIB] | > 10 | > 10 | > 10 | > 10 | 0.008 | 0.014 | > 10 | > 10 | > 10 | > 10 | > 10 | > 10 | > 10 | 31.9 | – | – | –
2 | Cc1ccc(C(=O)N2CCC(Oc3cc(NC(=O)c4ccc(CN5CCN(C)CC5)c(C(F)(F)F)c4)ccc3C)CC2)cn1 | > 10 | 0.658 | 6.08 | 0.035 | 0.023 | 0.095 | 3.96 | 8.14 | 8.49 | 5.73 | 7.34 | 3.47 | > 10 | 66.8 | Active | Active | Dose-dependent effect
